Assay results as given in ChEMBL document CHEMBL3745688, “Discovery of novel hybrids of diaryl-1,2,4-triazoles and caffeic acid as dual inhibitors of cyclooxygenase-2 and 5-lipoxygenase for cancer therapy” (Eur J Med Chem, 2016).

Assays:
A549 [1] = test: Induction of apoptosis in human A549 cells assessed as late apoptotic cells at 25 uM after 72 hrs by annexinV-APC/7-AAD staining based flow cytometry (reference value: 1.81%); assay type: functional
A549 [2] = test: Induction of apoptosis in human A549 cells assessed as necrotic cells at 25 uM after 72 hrs by annexinV-APC/7-AAD staining based flow cytometry (Rvb =0.41%); assay type: functional
A549 [3] = test: Induction of apoptosis in human A549 cells after 3 days by annexinV-APC/7-AAD staining based flow cytometry; assay type: functional, cell-based
A549 [4] = test: Cell cycle arrest in human A549 cells assessed as accumulation at G2 phase at 1 uM after 72 hrs by propidium iodide staining based flow cytometry (reference value: 3.88%); assay type: functional
A549 [5] = test: Cell cycle arrest in human A549 cells assessed as accumulation at S phase at 1 uM after 72 hrs by propidium iodide staining based flow cytometry (reference value: 42.46%); assay type: functional
A549 [6] = test: Cell cycle arrest in human A549 cells assessed as accumulation at G1 phase at 5 uM after 72 hrs by propidium iodide staining based flow cytometry (reference value: 53.66%); assay type: functional
A549 [7] = test: Cell cycle arrest in human A549 cells assessed as accumulation at G2 phase at 5 uM after 72 hrs by propidium iodide staining based flow cytometry (reference value: 3.88%); assay type: functional
A549 [8] = test: Cell cycle arrest in human A549 cells assessed as accumulation at S phase at 5 uM after 72 hrs by propidium iodide staining based flow cytometry (reference value: 42.46%); assay type: functional
A549 [9] = test: Cell cycle arrest in human A549 cells assessed as accumulation at G1 phase at 25 uM after 72 hrs by propidium iodide staining based flow cytometry (reference value: 53.66%); assay type: functional
A549 [10] = test: Cell cycle arrest in human A549 cells assessed as accumulation at G2 phase at 25 uM after 72 hrs by propidium iodide staining based flow cytometry (reference value: 3.88%); assay type: functional
A549 [11] = test: Cell cycle arrest in human A549 cells assessed as accumulation at S phase at 25 uM after 72 hrs by propidium iodide staining based flow cytometry (reference value: 42.46%); assay type: functional
A549 [12] = test: Cell cycle arrest in human A549 cells assessed as accumulation at G2 phase after 72 hrs by propidium iodide staining based flow cytometry; assay type: functional
A549 [13] = test: Induction of apoptosis in human A549 cells assessed as necrotic cells at 1 uM after 72 hrs by annexinV-APC/7-AAD staining based flow cytometry (reference value: 0.41%); assay type: functional
A549 [14] = test: Induction of apoptosis in human A549 cells assessed as viable cells at 5 uM after 72 hrs by annexinV-APC/7-AAD staining based flow cytometry (Rvb =92.08%); assay type: functional; details: A549, 72 h, read-out: Activity
A549 [15] = test: Induction of apoptosis in human A549 cells assessed as early apoptotic cells at 5 uM after 72 hrs by annexinV-APC/7-AAD staining based flow cytometry (reference value: 5.7%); assay type: functional
A549 [16] = test: Induction of apoptosis in human A549 cells assessed as late apoptotic cells at 5 uM after 72 hrs by annexinV-APC/7-AAD staining based flow cytometry (reference value: 1.81%); assay type: functional
A549 [17] = test: Induction of apoptosis in human A549 cells assessed as necrotic cells at 5 uM after 72 hrs by annexinV-APC/7-AAD staining based flow cytometry (reference value: 0.41%); assay type: functional
A549 [18] = test: Induction of apoptosis in human A549 cells assessed as viable cells at 25 uM after 72 hrs by annexinV-APC/7-AAD staining based flow cytometry (reference value: 92.08%); assay type: functional; details: A549, 72 h, read-out: Activity
[19] = target: T1, Prostaglandin G/H synthase 2 (Rattus norvegicus, UniProt P35355); test: Inhibition of COX2 in rat abdominal macrophages assessed as PGE2 production pretreated for 30 mins followed by addition of 10 uM arachidonic acid as substrate for 20 mins by EIA
T1 sequence (P35355 whole entry): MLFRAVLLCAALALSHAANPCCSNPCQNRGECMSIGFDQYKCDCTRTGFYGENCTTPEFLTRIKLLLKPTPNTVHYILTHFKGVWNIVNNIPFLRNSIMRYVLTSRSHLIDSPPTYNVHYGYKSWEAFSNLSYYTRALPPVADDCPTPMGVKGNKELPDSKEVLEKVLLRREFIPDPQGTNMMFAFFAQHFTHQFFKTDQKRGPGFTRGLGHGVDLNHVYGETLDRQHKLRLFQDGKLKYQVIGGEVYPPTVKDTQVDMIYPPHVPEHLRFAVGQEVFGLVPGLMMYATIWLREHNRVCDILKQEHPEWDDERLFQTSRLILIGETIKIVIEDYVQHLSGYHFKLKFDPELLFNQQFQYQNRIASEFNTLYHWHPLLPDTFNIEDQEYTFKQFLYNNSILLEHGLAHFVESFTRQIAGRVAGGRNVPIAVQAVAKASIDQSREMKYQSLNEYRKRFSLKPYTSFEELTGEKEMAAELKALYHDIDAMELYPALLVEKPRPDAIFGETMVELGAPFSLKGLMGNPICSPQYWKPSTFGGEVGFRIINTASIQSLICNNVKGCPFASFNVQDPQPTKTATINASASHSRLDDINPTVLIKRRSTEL

[20] = Selectivity index, ratio of IC50 for rat COX2 to IC50 for calf COX1
Method in brief: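 Ratio of COX-2 IC50 to COX-1 IC50. COX-2 was measured in rat peritoneal macrophages: 1.0×10^6/well in RPMI 1640 with 5% FCS, grown 24 h, COX-1 inactivated with 1 mM aspirin, COX-2 induced with LPS 1 µg/mL for 6 h, compound added for 30 min, then arachidonic acid 10 µM for 20 min, PGE2 read by EIA. COX-1 was measured in calf aortic endothelial cells by 6-keto-PGF1α radioimmunoassay.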

A549 [21] = test: Antiproliferative activity against human A549 cells after 72 hrs by MTT assay; assay type: functional, cell-based; details: A549, 72 h
Method in brief: (§1)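 Cells seeded at 5×10^4/well, grown 24 h at 37 °C in 5% CO₂, then exposed to compounds dissolved in DMSO at a range of concentrations for 72 h. MTT (5 mg/mL in PBS) added for 4 h, then OD read at 570 nm. IC50 taken from dose-response curves, mean ± S.D. of three independent experiments.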

[22] = Antiproliferative activity against human Caco2 cells after 72 hrs by MTT assay; assay type: functional, cell-based; details: Caco-2, 72 h; method in brief: as §1
[23] = Antiproliferative activity against human PC3 cells after 72 hrs by MTT assay; assay type: functional, cell-based; details: PC-3, 72 h; method in brief: as §1
[24] = Antiproliferative activity against mouse B16F10 cells after 72 hrs by MTT assay; assay type: functional, cell-based; details: B16-F10, 72 h; method in brief: as §1
A549 [25] = test: Induction of apoptosis in human A549 cells assessed as viable cells at 1 uM after 72 hrs by annexinV-APC/7-AAD staining based flow cytometry (reference value: 92.08%); assay type: functional; details: A549, 72 h, read-out: Activity
A549 [26] = test: Induction of apoptosis in human A549 cells assessed as early apoptotic cells at 1 uM after 72 hrs by annexinV-APC/7-AAD staining based flow cytometry (reference value: 5.7%); assay type: functional
A549 [27] = test: Induction of apoptosis in human A549 cells assessed as late apoptotic cells at 1 uM after 72 hrs by annexinV-APC/7-AAD staining based flow cytometry (reference value: 1.81%); assay type: functional

**Q.** With CS(=O)(=O)c1ccc(-c2nc(SCCCOC(=O)/C=C/c3ccc(O)c(O)c3)nn2-c2ccc(F)cc2)cc1 as the compound, how does the Activity (A549 [1]) read?
**A.** 6.15%

**Q.** And the Activity (A549 [2])?
**A.** 1.51%

**Q.** And the Activity (A549 [3])?
**A.** Dose-dependent effect

**Q.** What about the Activity (A549 [4]) of the same compound?
**A.** 7.24%

**Q.** And the Activity (A549 [5])?
**A.** 42.92%

**Q.** And the Activity (A549 [6])?
**A.** 45.34%

**Q.** And the Activity (A549 [7])?
**A.** 13.76%

**Q.** And the Activity (A549 [8])?
**A.** 40.9%

**Q.** And the Activity (A549 [9])?
**A.** 47.29%

**Q.** And the Activity (A549 [10])?
**A.** 20.53%

**Q.** What about the Activity (A549 [11]) of the same compound?
**A.** 32.19%

**Q.** What about the Activity (A549 [12]) of the same compound?
**A.** Dose-dependent effect

**Q.** What about the Activity (A549 [13]) of the same compound?
**A.** 0.91%

**Q.** What about the viability at 5 µM (A549 [14]) of the same compound?
**A.** 67.8%

**Q.** What about the Activity (A549 [15]) of the same compound?
**A.** 23.68%

**Q.** And the Activity (A549 [16])?
**A.** 6.37%

**Q.** And the Activity (A549 [17])?
**A.** 2.14%

**Q.** What about the viability at 25 µM (A549 [18]) of the same compound?
**A.** 55.1%

**Q.** What about the IC50 [19] of the same compound?
**A.** 0.18 µM

**Q.** What about the Ratio IC50 [20] of the same compound?
**A.** 0.014

**Q.** What about the IC50 (A549 [21]) of the same compound?
**A.** 9.52 µM

**Q.** What about the IC50 [22] of the same compound?
**A.** 11.2 µM

**Q.** And the IC50 [23]?
**A.** 10.1 µM

**Q.** What about the IC50 [24] of the same compound?
**A.** 10.4 µM

**Q.** And the viability at 1 µM (A549 [25])?
**A.** 86.2%

**Q.** And the Activity (A549 [26])?
**A.** 9.73%

**Q.** And the Activity (A549 [27])?
**A.** 3.13%
